“And” between values parts separate entries of the source, which are not always exact repeats. Equal entries are not always repeated.
Test system: HEK-293T
Assay: Multiplex assay against HEK293T
Assay type: toxicity, cell-based
Details: human
Summary of the method: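 On a CQ1 microscope at 37°C and 5% CO2, live cells were imaged after compound addition. They had been stained at seeding with Hoechst33342, BioTracker Green Microtubule Cytoskeleton Dye, MitoTracker Red and Annexin V Alexa Fluor 680. CellPathfinder machine-learning gating assigned cells to Hoechst high-intensity objects or normal cells, normal cells to healthy, pyknosed or fragmented nuclei, and pyknosed cells to mitotic or apoptotic. Tubulin, mitochondrial-mass and membrane-permeability phenotypes are per cents of healthy-nucleus cells.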

[1] = 12 h, 1 µM, compound concentration 1 uM
[2] = 12 h, 10 µM, compound concentration 10 uM
[3] = 24 h, 1 µM, compound concentration 1 uM
[4] = 24 h, 10 µM, compound concentration 10 uM
[5] = 48 h, 1 µM, compound concentration 1 uM
[6] = 48 h, 10 µM, compound concentration 10 uM

Q: `FC(F)(F)c1ccccc1-c1cc(C(F)(F)F)c2[nH]c(C3=NOC4(CCCCC4)C3)nc2c1` was tested. Which “Population Apoptotic (%)” value [1] did it give?
A: 5.48% and 14.05%

Q: And the “Population Fragmented Nuclei (%)” value [1]?
A: 1.23% and 6.04%

Q: What about the “Population Hoechst High Intensity Objects (%)” value [1] of the same compound?
A: 0%

Q: And the “Population Membrane Permeable-Phenotype (%)” value [1]?
A: 0%

Q: What about the “Population Mitochondria Different-Phenotype (%)” value [1] of the same compound?
A: 43.68% and 36.84%

Q: What about the “Population Mitotic Cells (%)” value [1] of the same compound?
A: 94.52% and 85.95%

Q: What about the “Population Normal (%)” value [1] of the same compound?
A: 100%

Q: And the “Population Pyknosed Nuclei (%)” value [1]?
A: 45.06% and 81.21%

Q: And the “Total Cell Count” value [1]?
A: 324 and 149

Q: And the “Population Apoptotic (%)” value [2]?
A: 11.51% and 25.77%

Q: And the “Population Fragmented Nuclei (%)” value [2]?
A: 0.39% and 4.42%

Q: What about the “Population Hoechst High Intensity Objects (%)” value [2] of the same compound?
A: 0.78% and 0%

Q: What about the “Population Membrane Permeable-Phenotype (%)” value [2] of the same compound?
A: 0%

Q: What about the “Population Mitochondria Different-Phenotype (%)” value [2] of the same compound?
A: 32.17% and 18.18%

Q: And the “Population Mitotic Cells (%)” value [2]?
A: 88.49% and 74.23%

Q: And the “Population Normal (%)” value [2]?
A: 99.22% and 100%

Q: And the “Population Pyknosed Nuclei (%)” value [2]?
A: 54.51% and 85.84%

Q: And the “Population Tubulin-Different-Phenotype (%)” value [2]?
A: 40.87% and 45.45%

Q: What about the “Total Cell Count” value [2] of the same compound?
A: 257 and 113

Q: And the “Population Apoptotic (%)” value [3]?
A: 10.89% and 15.53%

Q: What about the “Population Fragmented Nuclei (%)” value [3] of the same compound?
A: 1.48% and 2.1%

Q: And the “Population Hoechst High Intensity Objects (%)” value [3]?
A: 0%

Q: And the “Population Membrane Permeable-Phenotype (%)” value [3]?
A: 0.93% and 5.41%

Q: And the “Population Mitochondria Different-Phenotype (%)” value [3]?
A: 18.75% and 24.32%

Q: What about the “Population Mitotic Cells (%)” value [3] of the same compound?
A: 89.11% and 84.47%

Q: What about the “Population Normal (%)” value [3] of the same compound?
A: 100%

Q: What about the “Population Tubulin-Different-Phenotype (%)” value [3] of the same compound?
A: 18.29% and 21.62%

Q: What about the “Population Apoptotic (%)” value [4] of the same compound?
A: 37.98% and 40%

Q: And the “Population Fragmented Nuclei (%)” value [4]?
A: 1.06% and 5.51%

Q: What about the “Population Hoechst High Intensity Objects (%)” value [4] of the same compound?
A: 0.7% and 0%

Q: What about the “Population Membrane Permeable-Phenotype (%)” value [4] of the same compound?
A: 0.66% and 0%

Q: What about the “Population Mitochondria Different-Phenotype (%)” value [4] of the same compound?
A: 57.89% and 50%

Q: And the “Population Mitotic Cells (%)” value [4]?
A: 62.02% and 60%

Q: And the “Population Normal (%)” value [4]?
A: 99.3% and 100%

Q: What about the “Population Pyknosed Nuclei (%)” value [4] of the same compound?
A: 45.42% and 86.61%

Q: And the “Population Tubulin-Different-Phenotype (%)” value [4]?
A: 72.37% and 30%

Q: What about the “Total Cell Count” value [4] of the same compound?
A: 286 and 127

Q: What about the “Population Fragmented Nuclei (%)” value [5] of the same compound?
A: 2% and 1.31%

Q: What about the “Population Healthy Nuclei (%)” value [5] of the same compound?
A: 85.85% and 52.94%

Q: What about the “Population Hoechst High Intensity Objects (%)” value [5] of the same compound?
A: 0%

Q: What about the “Population Membrane Permeable-Phenotype (%)” value [5] of the same compound?
A: 4.66% and 2.47%

Q: What about the “Population Mitochondria Different-Phenotype (%)” value [5] of the same compound?
A: 18.43% and 25.93%

Q: And the “Population Mitotic Cells (%)” value [5]?
A: 94.52% and 78.57%

Q: And the “Population Normal (%)” value [5]?
A: 100%

Q: And the “Population Apoptotic (%)” value [6]?
A: 29.75% and 35.21%

Q: What about the “Population Fragmented Nuclei (%)” value [6] of the same compound?
A: 1.37% and 5.17%

Q: What about the “Population Healthy Nuclei (%)” value [6] of the same compound?
A: 74.95% and 33.62%

Q: What about the “Population Hoechst High Intensity Objects (%)” value [6] of the same compound?
A: 0%

Q: And the “Population Membrane Permeable-Phenotype (%)” value [6]?
A: 3.92% and 2.56%

Q: And the “Population Mitochondria Different-Phenotype (%)” value [6]?
A: 79.11% and 61.54%

Q: And the “Population Mitotic Cells (%)” value [6]?
A: 70.25% and 64.79%

Q: What about the “Population Normal (%)” value [6] of the same compound?
A: 100%

Q: And the “Population Pyknosed Nuclei (%)” value [6]?
A: 23.68% and 61.21%

Q: With `O=C1[C@H](Cc2ccc(O)cc2)N2C(=O)CCN(C(=O)NCc3ccccc3)[C@H]2CN1Cc1cccc2ccccc12` as the compound, how does the “Population Apoptotic (%)” value [1] read?
A: 44% and 46%

Q: And the “Population Fragmented Nuclei (%)” value [1]?
A: 6% and 7%

Q: And the “Population Healthy Nuclei (%)” value [1]?
A: 80% and 78%

Q: And the “Population Hoechst High Intensity Objects (%)” value [1]?
A: 6% and 8%

Q: What about the “Population Membrane Permeable-Phenotype (%)” value [1] of the same compound?
A: 0%

Q: What about the “Population Mitochondria Different-Phenotype (%)” value [1] of the same compound?
A: 54% and 68%

Q: What about the “Population Mitotic Cells (%)” value [1] of the same compound?
A: 55% and 53%

Q: What about the “Population Normal (%)” value [1] of the same compound?
A: 93% and 91%

Q: What about the “Population Pyknosed Nuclei (%)” value [1] of the same compound?
A: 12% and 13%

Q: And the “Population Tubulin-Different-Phenotype (%)” value [1]?
A: 46% and 33%

Q: And the “Total Cell Count” value [1]?
A: 374 and 259

Q: And the “Population Apoptotic (%)” value [2]?
A: 68% and 60%

Q: What about the “Population Fragmented Nuclei (%)” value [2] of the same compound?
A: 5%

Q: What about the “Population Healthy Nuclei (%)” value [2] of the same compound?
A: 74% and 82%

Q: What about the “Population Hoechst High Intensity Objects (%)” value [2] of the same compound?
A: 11% and 14%

Q: What about the “Population Membrane Permeable-Phenotype (%)” value [2] of the same compound?
A: 0%

Q: And the “Population Mitochondria Different-Phenotype (%)” value [2]?
A: 90% and 93%

Q: What about the “Population Mitotic Cells (%)” value [2] of the same compound?
A: 31% and 40%

Q: What about the “Population Normal (%)” value [2] of the same compound?
A: 88% and 85%

Q: And the “Population Pyknosed Nuclei (%)” value [2]?
A: 20% and 11%

Q: And the “Population Tubulin-Different-Phenotype (%)” value [2]?
A: 76% and 67%

Q: What about the “Total Cell Count” value [2] of the same compound?
A: 340 and 257

Q: What about the “Population Apoptotic (%)” value [3] of the same compound?
A: 23% and 55%

Q: And the “Population Fragmented Nuclei (%)” value [3]?
A: 7% and 8%

Q: What about the “Population Healthy Nuclei (%)” value [3] of the same compound?
A: 80% and 77%

Q: What about the “Population Hoechst High Intensity Objects (%)” value [3] of the same compound?
A: 7% and 8%

Q: And the “Population Membrane Permeable-Phenotype (%)” value [3]?
A: 0%

Q: What about the “Population Mitochondria Different-Phenotype (%)” value [3] of the same compound?
A: 49% and 47%

Q: What about the “Population Mitotic Cells (%)” value [3] of the same compound?
A: 76% and 45%

Q: And the “Population Normal (%)” value [3]?
A: 92% and 91%

Q: And the “Population Pyknosed Nuclei (%)” value [3]?
A: 11% and 14%

Q: What about the “Population Tubulin-Different-Phenotype (%)” value [3] of the same compound?
A: 38% and 24%

Q: What about the “Total Cell Count” value [3] of the same compound?
A: 470 and 305

Q: And the “Population Apoptotic (%)” value [4]?
A: 68% and 74%

Q: And the “Population Fragmented Nuclei (%)” value [4]?
A: 7% and 9%

Q: What about the “Population Healthy Nuclei (%)” value [4] of the same compound?
A: 75% and 77%

Q: And the “Population Hoechst High Intensity Objects (%)” value [4]?
A: 11% and 14%

Q: What about the “Population Membrane Permeable-Phenotype (%)” value [4] of the same compound?
A: 0%

Q: And the “Population Mitochondria Different-Phenotype (%)” value [4]?
A: 94% and 95%

Q: And the “Population Mitotic Cells (%)” value [4]?
A: 31% and 25%

Q: And the “Population Normal (%)” value [4]?
A: 88% and 85%

Q: And the “Population Pyknosed Nuclei (%)” value [4]?
A: 16% and 12%

Q: What about the “Population Tubulin-Different-Phenotype (%)” value [4] of the same compound?
A: 65% and 70%

Q: What about the “Total Cell Count” value [4] of the same compound?
A: 278 and 249

Q: And the “Population Apoptotic (%)” value [5]?
A: 30% and 50%

Q: What about the “Population Fragmented Nuclei (%)” value [5] of the same compound?
A: 14% and 11%

Q: And the “Population Healthy Nuclei (%)” value [5]?
A: 78% and 81%

Q: What about the “Population Hoechst High Intensity Objects (%)” value [5] of the same compound?
A: 4% and 3%

Q: And the “Population Membrane Permeable-Phenotype (%)” value [5]?
A: 0%

Q: And the “Population Mitochondria Different-Phenotype (%)” value [5]?
A: 34% and 29%

Q: What about the “Population Mitotic Cells (%)” value [5] of the same compound?
A: 69% and 50%

Q: What about the “Population Normal (%)” value [5] of the same compound?
A: 95% and 96%

Q: And the “Population Pyknosed Nuclei (%)” value [5]?
A: 6% and 7%

Q: What about the “Population Tubulin-Different-Phenotype (%)” value [5] of the same compound?
A: 26% and 19%

Q: And the “Total Cell Count” value [5]?
A: 730 and 472

Q: What about the “Population Apoptotic (%)” value [6] of the same compound?
A: 71% and 57%

Q: And the “Population Fragmented Nuclei (%)” value [6]?
A: 8% and 11%

Q: And the “Population Healthy Nuclei (%)” value [6]?
A: 79% and 73%

Q: What about the “Population Hoechst High Intensity Objects (%)” value [6] of the same compound?
A: 10% and 20%

Q: And the “Population Membrane Permeable-Phenotype (%)” value [6]?
A: 0%

Q: And the “Population Mitochondria Different-Phenotype (%)” value [6]?
A: 94% and 88%

Q: And the “Population Mitotic Cells (%)” value [6]?
A: 28% and 42%

Q: What about the “Population Normal (%)” value [6] of the same compound?
A: 89% and 79%

Q: And the “Population Pyknosed Nuclei (%)” value [6]?
A: 11% and 14%

Q: And the “Population Tubulin-Different-Phenotype (%)” value [6]?
A: 63% and 72%

Q: What about the “Total Cell Count” value [6] of the same compound?
A: 297 and 232

Source: ChEMBL document CHEMBL5724801, “EUbOPEN Chemogenomics Library - Multiplex” (2024)
